Test results reported in ChEMBL document CHEMBL1134288, “Design and optimization of 20-O-linked camptothecin glycoconjugates as anticancer agents” (J Med Chem, 2001).

What was measured:
B16-F10 = assay: In vitro cytotoxic activity against murine melanoma cell line B16F10 using MTT growth inhibition assay; format: functional, cell-based; conditions: Mus musculus
How it was run: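 This murine melanoma line was grown in RPMI 1640 with 10% FCS, trypsinized at confluence and seeded at 20,000 cells/mL, then left 1 day. Compounds in DMSO or water were added. After 6 days, MTT (5 mg/mL stock) was added for 5 h at 37 °C, formazan was dissolved in 2-propanol/water, and absorbance was read at 595 nm to give IC50.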

SW480 = assay: In vitro cytotoxic activity against human colon cancer cell line SW480 using MTT growth inhibition assay; format: functional, cell-based
How it was run: (§1)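 Cells were grown in RPMI 1640 with 10% FCS, trypsinized at confluence and plated at 50,000 cells/mL, then left 1 day. Compounds in DMSO or water were added, and growth was read 6 days later by MTT (5 mg/mL stock, 5 h at 37 °C). Formazan was dissolved in 2-propanol/water and absorbance read at 595 nm; IC50 was derived from this read-out.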

HT-29 = assay: In vitro cytotoxic activity against human colon cancer cell line HT-29 using MTT growth inhibition assay; format: functional, cell-based; how it was run: as §1
Rattus norvegicus [1] = species on record: Rattus norvegicus; assay: In vitro No effect conc (NOEC) with respect to elevated levels of Lactate dehydrogenase (LDH) using primary hepatocytes of rat; format: functional, Hepatocyte
How it was run: (§2)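 Primary hepatocytes were isolated by two-step liver perfusion: first an EGTA (0.5 mM)/HEPES buffer, then a HEPES (pH 7.4) buffer with CaCl2 and collagenase type IV. Cells were cultured in collagen sandwich gels in supplemented medium with 10% FCS, then given 48 h adaptation. DMSO stocks (3 mM) were diluted in medium. Treatment ran 1-7 days with daily medium change, and ALT, AST and LDH were read in the supernatant.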

Homo sapiens [2] = species on record: Homo sapiens; assay: In vitro No effect conc (NOEC) with respect to elevated levels of alanine aminotransferase (ALT) using primary hepatocytes of human; format: functional, Hepatocyte; how it was run: as §2
Canis familiaris [3] = species on record: Canis familiaris; assay: In vitro No effect conc (NOEC) with respect to elevated levels of Lactate dehydrogenase (LDH) using primary hepatocytes of dog; format: functional, Canis lupus familiaris, Hepatocyte; how it was run: as §2
Canis familiaris [4] = species on record: Canis familiaris; assay: In vitro No effect conc (NOEC) with respect to elevated levels of aspartate aminotransferase (AST) using primary hepatocytes of dog; format: functional, Canis lupus familiaris, Hepatocyte; how it was run: as §2
Canis familiaris [5] = species on record: Canis familiaris; assay: In vitro No effect conc (NOEC) with respect to elevated levels of alanine aminotransferase (ALT) using primary hepatocytes of dog; format: functional, Canis lupus familiaris, Hepatocyte; how it was run: as §2
Homo sapiens [6] = species on record: Homo sapiens; assay: In vitro No effect conc (NOEC) with respect to elevated levels of Lactate dehydrogenase (LDH) using primary hepatocytes of human; format: functional, Hepatocyte; how it was run: as §2
Rattus norvegicus [7] = species on record: Rattus norvegicus; assay: In vitro No effect conc (NOEC) with respect to elevated levels of alanine aminotransferase (ALT) using primary hepatocytes of rat; format: functional, Hepatocyte; how it was run: as §2
Rattus norvegicus [8] = species on record: Rattus norvegicus; assay: In vitro No effect conc (NOEC) with respect to elevated levels of aspartate aminotransferase (AST) using primary hepatocytes of rat; format: functional, Hepatocyte; how it was run: as §2
Homo sapiens [9] = species on record: Homo sapiens; assay: In vitro No effect conc (NOEC) with respect to elevated levels of aspartate aminotransferase (AST) using primary hepatocytes of human; format: functional, Hepatocyte; how it was run: as §2

## CC[C@@]1(OC(=O)CNC(=O)[C@H](Cc2c[nH]cn2)/N=C(\S)Nc2ccc(O[C@H]3O[C@@H](C)[C@@H](O)[C@@H](OC)[C@@H]3O)cc2)C(=O)OCc2c1cc1n(c2=O)Cc2cc3ccccc3nc2-1
B16-F10
  IC50: 0.03 µM
SW480
  IC50: 0.015 µM
HT-29
  IC50: 0.01 µM

## CC[C@@]1(OC(=O)[C@H](NC(=O)[C@H](Cc2c[nH]cn2)/N=C(\S)Nc2ccc(O[C@H]3O[C@@H](C)[C@@H](O)[C@@H](OC)[C@@H]3O)cc2)C(C)C)C(=O)OCc2c1cc1n(c2=O)Cc2cc3ccccc3nc2-1
B16-F10
  IC50: 0.6 µM
SW480
  IC50: 0.23 µM
HT-29
  IC50: 0.16 µM

## CC[C@@]1(OC(=O)C(NC(=O)[C@H](CCCN=C(N)N)/N=C(\S)Nc2ccc(O[C@H]3O[C@@H](C)[C@@H](O)[C@@H](OC)[C@@H]3O)cc2)C(C)C)C(=O)OCc2c1cc1n(c2=O)Cc2cc3ccccc3nc2-1 (stereo partly specified)
B16-F10
  IC50: 0.4 µM
SW480
  IC50: 0.17 µM
HT-29
  IC50: 0.1 µM

## CC[C@@]1(OC(=O)[C@H](NC(=O)[C@H](CCCN=C(N)N)/N=C(\S)Nc2ccc(O[C@H]3O[C@@H](C)[C@@H](O)[C@@H](OC)[C@@H]3O)cc2)C(C)C)C(=O)OCc2c1cc1n(c2=O)Cc2cc3ccccc3nc2-1
B16-F10
  IC50: 0.4 µM
SW480
  IC50: 0.11 µM
HT-29
  IC50: 0.1 µM

## CC[C@@]1(OC(=O)[C@H](NC(=O)[C@H](CCCCN)/N=C(\S)Nc2ccc(O[C@H]3O[C@@H](C)[C@@H](O)[C@@H](OC)[C@@H]3O)cc2)C(C)C)C(=O)OCc2c1cc1n(c2=O)Cc2cc3ccccc3nc2-1
B16-F10
  IC50: 0.6 µM
SW480
  IC50: 0.15 µM
HT-29
  IC50: 0.12 µM

## CC[C@@]1(OC(=O)C(NC(=O)[C@H](CCCCN)/N=C(\S)Nc2ccc(O[C@H]3O[C@@H](C)[C@@H](O)[C@@H](OC)[C@@H]3O)cc2)C(C)C)C(=O)OCc2c1cc1n(c2=O)Cc2cc3ccccc3nc2-1 (stereo partly specified)
Rattus norvegicus [1]
  NOEC: 30 µM
B16-F10
  IC50: 0.7 µM
Homo sapiens [2]
  NOEC: 30 µM
Canis familiaris [3]
  NOEC: 30 µM
Canis familiaris [4]
  NOEC: 30 µM
SW480
  IC50: 0.17 µM
Canis familiaris [5]
  NOEC: 10 µM
Homo sapiens [6]
  NOEC: 30 µM
HT-29
  IC50: 0.15 µM
Rattus norvegicus [7]
  NOEC: 30 µM
Rattus norvegicus [8]
  NOEC: 30 µM
Homo sapiens [9]
  NOEC: 30 µM

## CC[C@@]1(OC(=O)C(NC(=O)[C@H](Cc2c[nH]cn2)/N=C(\S)Nc2ccc(O[C@H]3O[C@@H](C)[C@@H](O)[C@@H](OC)[C@@H]3O)cc2)C(C)C)C(=O)OCc2c1cc1n(c2=O)Cc2cc3ccccc3nc2-1 (stereo partly specified)
Rattus norvegicus [1]
  NOEC: 10 µM
B16-F10
  IC50: 0.25 µM
Homo sapiens [2]
  NOEC: 30 µM
Canis familiaris [3]
  NOEC: 10 µM
Canis familiaris [4]
  NOEC: 10 µM
SW480
  IC50: 0.17 µM
Canis familiaris [5]
  NOEC: 10 µM
Homo sapiens [6]
  NOEC: 30 µM
HT-29
  IC50: 0.06 µM
Rattus norvegicus [7]
  NOEC: 10 µM
Rattus norvegicus [8]
  NOEC: 10 µM
Homo sapiens [9]
  NOEC: 30 µM

## CC[C@@]1(OC(=O)CNC(=O)[C@H](CCCCN)/N=C(\S)Nc2ccc(O[C@H]3O[C@@H](C)[C@@H](O)[C@@H](OC)[C@@H]3O)cc2)C(=O)OCc2c1cc1n(c2=O)Cc2cc3ccccc3nc2-1
B16-F10
  IC50: 0.05 µM
SW480
  IC50: 0.03 µM
HT-29
  IC50: 0.01 µM

## CC[C@@]1(O)C(=O)OCc2c1cc1n(c2=O)Cc2cc3c(CN(C)C)c(O)ccc3nc2-1.Cl [TOPOTECAN HYDROCHLORIDE]
Rattus norvegicus [1]
  NOEC: 1 µM
Homo sapiens [2]
  NOEC: 0.1 µM
Canis familiaris [3]
  NOEC: 1 µM
Canis familiaris [4]
  NOEC: 0.1 µM
Canis familiaris [5]
  NOEC: 1 µM
Homo sapiens [6]
  NOEC: 10 µM
Rattus norvegicus [7]
  NOEC: 0.1 µM
Rattus norvegicus [8]
  NOEC: 0.1 µM
Homo sapiens [9]
  NOEC: 1 µM
